Only some compounds are listed: those with a hit (about 3.8% of all), similar ones and a draw of the others.
Kir21 block = Kir2.1 (mouse) channel inhibition; HEK293-Kir2.1, FluxOR thallium flux fluorescence; active compounds read low; B-score at 10 µM; 310,000 tested, 0.85% active;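 active = fluorescence ratio B-score at or below minus 3 SD of library scores, with starting-brightness B-score within 2 SD, cut at about -4.2 in these data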;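 also: channel flux triggered by added potassium and thallium sulfate stimulus; B-score of peak minus minimum fluorescence over baseline after thallium stimulus; more negative B-score means stronger Kir2.1 block with less thallium influx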
KCNK3 block = human KCNK3 channel inhibition, primary screen | CHO-KCNK3 thallium flux, FluxOR fluorescence; active compounds read low | 340,000 tested, 0.84% active | AID 602410 | B-score at 10 µM | O14649;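 active = B-score under library mean minus 4 SD, starting fluorescence ratio at most library mean plus 5 SD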;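 also: more negative B-score means stronger inhibition of thallium flux through KCNK3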
hERG rescue = hERG (human) protection from proarrhythmic block; Q12809; CHO-hERG, FluxOR thallium flux, dofetilide IC70 present; activation (rescue from dofetilide block), less the hit threshold, % at 10 µM; 310,000 tested, 0.51% active;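 active = activation above the mean of controls blocked by dofetilide plus 5 SD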;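 also: thallium influx through hERG after potassium depolarization seen as dye fluorescence rise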
KCNQ1 pot = human KCNQ1 channel potentiation or activation | P51787 | CHO-K1 KCNQ1, thallium flux FluxOR fluorescence; active compounds read high | B-score at 10 µM | 310,000 tested, 0.35% active | AID 2648;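 active = fluorescence ratio B-score, a plate-corrected score, at least three library SD, with initial intensity B-score within 5 SD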
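assay system = CHO-K1 cells stably expressing KCNQ1 | medium = assay buffer, equal DMSO in all wells | timing = 37 °C overnight plating, 90-min dark dye load, 20-min compound pretreatment | measured by = kinetic FluxOR thallium fluorescence, 10-s 1-Hz baseline, 110-s post-stimulus read | measure = fluorescence change relative to baseline, converted to B score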
KCNQ1 inh = inhibitors of human KCNQ1 potassium channel; P51787; CHO-K1 KCNQ1, FluxOR thallium flux fluorescence; active compounds read high; B-score at 10 µM; 310,000 tested, 1.3% active;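 active = compounds whose thallium flux B-score, printed positive for inhibition, exceeds three library SD while starting fluorescence stays within three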;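 also: channel opened by potassium depolarization with thallium stimulus after 20 min compound exposure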
KCNK9 block = human KCNK9 channel inhibition; Q9NPC2; AID 488922; B-score at 10 µM; 310,000 tested, 1.2% active; HEK293 KCNK9, FluxOR thallium flux fluorescence; active compounds read low;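 active = ratio B-score over 3 SD below the library mean, with starting fluorescence within 5 SD of its mean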;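 also: negative B-score means less thallium flux so channel inhibition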
Target sequence (Q9NPC2 whole entry, looked up): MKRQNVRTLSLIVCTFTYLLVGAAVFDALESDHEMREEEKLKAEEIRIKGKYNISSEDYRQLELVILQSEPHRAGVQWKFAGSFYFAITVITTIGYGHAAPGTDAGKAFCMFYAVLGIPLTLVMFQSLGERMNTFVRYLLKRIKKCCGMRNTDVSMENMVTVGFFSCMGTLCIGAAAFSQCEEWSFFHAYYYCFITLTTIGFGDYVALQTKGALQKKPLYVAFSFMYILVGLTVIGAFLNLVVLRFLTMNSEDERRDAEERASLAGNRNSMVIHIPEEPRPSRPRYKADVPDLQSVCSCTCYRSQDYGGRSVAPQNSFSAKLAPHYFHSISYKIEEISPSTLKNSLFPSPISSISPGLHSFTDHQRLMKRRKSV
KCNK3 inh conf = human KCNK3 channel inhibition, confirmation assay | shares compounds with KCNK3 block | CHO-KCNK3 thallium flux, FluxOR fluorescence; 0% buffer, 100% carvedilol maximal block | ratio percent of control, % at 10 µM | 2,400 tested, 99% active;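 active = ratio percent of control, averaged over triplicates, above buffer control mean plus 5 SD, cut at about 64% in these data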;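 also: ratio is the fluorescence rise from min to max over baseline after thallium stimulus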
KCNK3 uninduced = KCNK3 inhibitor counter-screen hit in non-induced cells; 2,400 tested, 40% active; shares compounds with KCNK3 block; non-induced KCNK3 parental cells, FluxOR thallium flux; active compounds read low; thallium flux ratio (lower = more inhibition) at 10 µM;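 active = thallium flux ratio, averaged over three wells, more than 5 SD below the buffer control mean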;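 also: host cells are CHO cells without KCNK3 induction; ratio is peak minus trough fluorescence over baseline then normalized to buffer controls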
Active calls of the source: *; i = inactive; · = not tested or not shown.

SMILES	Kir21 block	KCNK3 block	hERG rescue	KCNQ1 pot	KCNQ1 inh	KCNK9 block	KCNK3 inh conf	KCNK3 uninduced
CC(C)CC(=O)Nc1cccc(-c2nc3ccccc3[nH]2)c1	0.42	-11*	-20	i	i	i	124*	0.12*
COc1cc(C)c(C)cc1S(=O)(=O)N1CCN(Cc2ccccc2)CC1	-0.18	i	-7	i	i	i	·	·
COC(=O)C1=C(C)NC(=S)NC1c1ccc(-c2cc(Cl)ccc2Cl)o1 (stereo not given)	-2.9	-8.9*	-13	i	i	i	107*	i
COc1ccccc1N1CCN(C(c2cccs2)C(C)NS(=O)(=O)c2ccccc2)CC1 (stereo not given)	-0.51	-9.6*	-14	i	6*	i	96*	i
O=C1NC(=S)SC1=Cc1ccc2c(c1)OCO2	·	i	·	·	·	·	·	·
COc1cc(C(=S)N2CCOCC2)ccc1OC(=O)c1ccccc1C	1.2	-8.8*	-6	i	i	i	90*	i
Cc1c(CC(=O)N2CCN(C(=O)C3COc4ccccc4O3)CC2)c(=O)oc2c(C)c(O)ccc12 (stereo not given)	1.1	i	-9	i	i	i	·	·
CN(C)Cc1ccc(-c2nc3cccc4c3n2CCNC4=O)cc1	0.48	i	-5	i	i	i	·	·
Cc1ccc(S(=O)(=O)N2CCN(C3CC(=O)N(c4ccc(F)cc4)C3=O)CC2)cc1C (stereo not given)	·	i	·	·	·	·	·	·
O=C1C2CC=CCC2C(=O)N1c1cccc(OS(=O)(=O)c2ccc3ccccc3c2)c1 (stereo not given)	0.37	i	-12	i	i	i	·	·
Cc1ccc2cc(CN(Cc3ccc(F)cc3)Cc3nnnn3C3CCCC3)c(=O)[nH]c2c1	0.29	i	-3	i	i	i	·	·
CCOC(=O)c1c(CSc2ccc(CC)cc2)oc2ccc(O)c(CN(C)C)c12	-16*	-9.1*	-27	i	8*	-7.4*	120*	0.16*
N#Cc1ccccc1Sc1ccccc1C(=O)OCc1nnc(-c2ccccc2)o1	-0.73	-9.9*	-8	i	i	i	78*	i
Cc1cccn2c(=O)c(/C=C(\C#N)S(=O)(=O)c3ccccc3)c(N3CCN(Cc4ccccc4)CC3)nc12	-1.4	-10*	-17	i	i	i	108*	i
CSC1=NSC2=NC(=O)/C(=C\c3coc4ccccc4c3=O)C(=N)N12	·	i	·	·	·	·	·	·
CCCCOc1ccc2ccccc2c1C=O	-0.47	-15*	-4	i	i	i	129*	i
COC(=O)CSc1nnc(-c2ccccn2)n1N	-1.1	i	-9	i	i	i	·	·
O=C(CCCOc1ccccc1)N1CCc2ccccc2C1	-0.03	i	-6	i	i	i	·	·
CCc1nc(Nc2ccccc2OC)c2oc3ccccc3c2n1	0.27	-9.2*	-5	i	i	i	116*	0.14*
Cc1cccc(-c2cc3nc4c(c(N5CCCC(O)C5)n3n2)CCC4)c1 (stereo not given)	-0.02	-10*	-3	i	i	i	103*	i
COC(=O)C1CCN(c2ccc(Cl)nn2)CC1	0.51	i	-7	i	i	i	·	·
Fc1ccccc1/C=C1\CCCC2=C1NC(=S)NC2c1ccccc1F (stereo not given)	0.39	-9*	-6	i	i	i	101*	i
CN(CCC#N)C(=O)CSc1ncnc2sc(-c3ccccc3)cc12	-0.06	i	-4	i	i	i	·	·
CN(C)c1nc(N(C)C)nc(N(C#N)CN2C(=O)c3ccccc3C2=O)n1	1	·	-9	i	i	i	·	·
Cc1ccccc1CS(=O)(=O)Cc1ccc(C(=O)NCCc2ccccc2)o1	0.42	i	-11	i	i	i	·	·
SMILES	Kir21 block	KCNK3 block	hERG rescue	KCNQ1 pot	KCNQ1 inh	KCNK9 block	KCNK3 inh conf	KCNK3 uninduced
CCN1N=C(c2ccccc2)Cn2c1nc1ccccc12	0.2	-9.4*	-14	i	i	i	88*	i
CC(C)(C)C(=O)Nc1cccc(-c2nc3ccccc3[nH]2)c1	1.6	-11*	-16	i	i	i	93*	i
CC(=O)Nc1ccc(OC(=O)N2CCCC2)cc1	-0.17	i	-11	i	i	i	·	·
O=C(c1ccccc1)C1CCN(c2ncccc2[N+](=O)[O-])CC1	-0.91	-8.8*	-10	i	i	i	85*	i
COc1ccc(C2C(C(=O)c3ccco3)=C(O)C(=O)N2Cc2cccnc2)cc1OC (stereo not given)	0.85	-9.3*	0	i	i	i	64*	i
Cc1nnc(SCC(=O)NNC(=O)c2ccco2)s1	-0.53	i	-6	i	i	i	·	·
CCOC(=O)/C(C#N)=C/c1ccc(OC)c(OC)c1	0.36	i	-10	i	i	i	·	·
CN1CCN(S(=O)(=O)c2cccs2)CC1	1.6	i	-9	i	i	i	·	·
CCCCCCCCCCCNC(=O)c1ccoc1C	0.01	-8.9*	-12	i	i	i	96*	i
Cc1ccc(-c2nc(C(Cl)Cl)c3ccccc3n2)cc1	0.54	-9.2*	-10	i	i	i	114*	i
O=S(=O)(c1cccc(COc2c(Cl)cccc2Cl)c1)N1CCOCC1	0.1	-9.5*	-6	i	i	i	120*	i
CCc1cc2c(SCC(=O)NC(=O)c3cccn3C)ncnc2s1	0.03	i	-1	i	i	i	·	·
Cc1ccc(S(=O)(=O)N(C)c2ccc3ccccc3c2)cc1	-0.46	-9.4*	-38	i	i	i	122*	0.13*

Screening results: PubChem, Johns Hopkins Ion Channel Center
